Laboratory results: ChEMBL document CHEMBL1130275, “Novel N-substituted 3 alpha-[bis(4'-fluorophenyl)methoxy]tropane analogues: selective ligands for the dopamine transporter” (J Med Chem, 1997)

What was measured:
[1] = target: T1, Sodium-dependent dopamine transporter (Rattus norvegicus, UniProt P23977); assay: Displacement of [3H]WIN-35 428 from the dopamine transporter in rat caudate putamen.; format: tissue-based
Method in brief: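 Rat caudate putamen membranes washed in Krebs-HEPES pH 7.4, 0.5% w/v final. Filtration through BSA-soaked GF/B. Compounds run at 0.01 nM–100 μM, three experiments in triplicate. Ki derived by LIGAND nonlinear fitting of two-site binding.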

[2] = target: T2, Sodium-dependent noradrenaline transporter (Homo sapiens, UniProt P23975); assay: (§1) Compound was evaluated for binding to Norepinephrine Transporter (NET) using [3H]desmethylimipramine as radioligand; details: concentration not given here
Method in brief: (§2)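 Binding data supplied by an outside contract lab using published methods. SERT: [3H]citalopram, 0.7 nM final. NET: [3H]desmethylimipramine, 3.0 nM final.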

[3] = target: T1, Sodium-dependent dopamine transporter; assay: In vitro inhibition of dopamine uptake in rat tissue, was determined using [3H]DAU as radioligand
Method in brief: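 Rat caudate putamen slices (225 μm, cross-chopped) in oxygenated Krebs-HEPES at 37 °C. Stopped with ice-cold buffer and filtration. Accumulated label extracted with methanol/HCl and counted; filter blank subtracted. IC50 taken from the linear portion of the concentration–response curve by regression.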

[4] = target: Sodium-dependent serotonin transporter (Rattus norvegicus) (UniProt P31652); assay: (§3) Compound is evaluated for binding to Serotonin transporter using [3H]citalopram as radioligand in rat brain; format: tissue-based; details: concentration not given here; method in brief: as §2
[5] = target: T3, Muscarinic acetylcholine receptor M1 (Rattus norvegicus, UniProt P08482); assay: Binding affinity against Muscarinic acetylcholine receptor M1 sites of rat
T3 sequence (P08482 whole entry): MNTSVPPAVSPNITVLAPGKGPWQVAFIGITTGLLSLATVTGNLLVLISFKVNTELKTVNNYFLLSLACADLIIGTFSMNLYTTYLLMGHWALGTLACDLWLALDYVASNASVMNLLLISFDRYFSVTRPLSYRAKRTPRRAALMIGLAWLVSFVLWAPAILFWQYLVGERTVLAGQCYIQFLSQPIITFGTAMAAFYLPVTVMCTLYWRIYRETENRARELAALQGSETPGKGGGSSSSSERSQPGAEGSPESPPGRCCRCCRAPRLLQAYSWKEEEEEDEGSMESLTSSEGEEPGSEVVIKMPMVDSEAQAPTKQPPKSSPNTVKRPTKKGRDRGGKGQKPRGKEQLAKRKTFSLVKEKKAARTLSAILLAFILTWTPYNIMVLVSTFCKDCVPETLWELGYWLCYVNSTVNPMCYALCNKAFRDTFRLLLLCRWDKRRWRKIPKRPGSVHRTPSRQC
Method in brief: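 Whole rat brain minus cerebellum, membranes made by two-step centrifugation and resuspended in 10 mM Tris pH 7.4. Assay buffer is 10 mM Tris-HCl with 5 mM MgCl2. Membrane is preincubated 5 min with the compound, then [3H]pirenzepine 3 nM final is added for 1 h at 37 °C. Filtration through PEI-soaked GF/B. Compounds run at 0.01 nM–100 μM, ≥3 independent experiments in triplicate.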

[6] = target: T2, Sodium-dependent noradrenaline transporter; assay: as §1; method in brief: as §2
[7] = target: Sodium-dependent serotonin transporter (Rattus norvegicus, UniProt P31652); assay: as §3; format: tissue-based; method in brief: as §2
[8] = target: Sodium-dependent dopamine transporter (Rattus norvegicus) (UniProt P23977); assay: Inhibition of binding of [3H]WIN-35 428 to dopamine transporter (in rat caudate putamen) by 10 uM of compound.; format: tissue-based
[9] = target: T2, Sodium-dependent noradrenaline transporter; assay: Compound was evaluated for binding to Norepinephrine Transporter (NET).; method in brief: as §2

T1 sequence (P23977 whole entry): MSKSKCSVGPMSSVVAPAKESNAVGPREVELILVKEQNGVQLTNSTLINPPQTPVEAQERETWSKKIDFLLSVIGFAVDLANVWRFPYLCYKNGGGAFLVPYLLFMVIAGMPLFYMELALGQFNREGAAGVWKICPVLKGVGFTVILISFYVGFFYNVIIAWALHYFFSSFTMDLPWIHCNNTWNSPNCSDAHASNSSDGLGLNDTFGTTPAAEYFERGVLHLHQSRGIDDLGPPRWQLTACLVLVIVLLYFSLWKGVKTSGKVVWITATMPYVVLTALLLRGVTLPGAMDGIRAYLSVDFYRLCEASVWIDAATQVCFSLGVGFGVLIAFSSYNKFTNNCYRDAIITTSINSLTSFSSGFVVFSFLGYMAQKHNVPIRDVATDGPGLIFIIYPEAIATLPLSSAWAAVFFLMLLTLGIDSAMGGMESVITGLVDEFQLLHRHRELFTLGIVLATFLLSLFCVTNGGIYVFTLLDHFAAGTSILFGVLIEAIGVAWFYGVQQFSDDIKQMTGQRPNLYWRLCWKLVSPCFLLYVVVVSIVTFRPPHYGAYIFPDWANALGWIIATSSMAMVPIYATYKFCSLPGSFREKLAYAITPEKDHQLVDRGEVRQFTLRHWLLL
T2 sequence (P23975 whole entry): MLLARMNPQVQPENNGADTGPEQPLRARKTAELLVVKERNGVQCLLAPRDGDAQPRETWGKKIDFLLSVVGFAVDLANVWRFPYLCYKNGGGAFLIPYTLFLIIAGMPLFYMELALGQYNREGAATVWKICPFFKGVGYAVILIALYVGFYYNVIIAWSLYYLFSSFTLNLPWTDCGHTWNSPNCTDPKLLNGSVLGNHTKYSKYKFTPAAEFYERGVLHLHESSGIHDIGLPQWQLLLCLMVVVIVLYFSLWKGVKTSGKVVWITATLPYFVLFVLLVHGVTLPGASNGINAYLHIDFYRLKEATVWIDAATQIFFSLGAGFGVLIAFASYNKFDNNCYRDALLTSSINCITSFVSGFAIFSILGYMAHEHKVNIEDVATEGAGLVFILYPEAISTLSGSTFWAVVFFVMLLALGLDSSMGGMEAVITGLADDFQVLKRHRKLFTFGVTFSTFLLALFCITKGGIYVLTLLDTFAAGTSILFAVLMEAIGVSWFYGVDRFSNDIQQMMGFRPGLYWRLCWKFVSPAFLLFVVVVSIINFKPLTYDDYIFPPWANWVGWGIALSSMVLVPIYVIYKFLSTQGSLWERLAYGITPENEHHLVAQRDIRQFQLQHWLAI
Sodium-dependent serotonin transporter, sequence (P31652 whole entry): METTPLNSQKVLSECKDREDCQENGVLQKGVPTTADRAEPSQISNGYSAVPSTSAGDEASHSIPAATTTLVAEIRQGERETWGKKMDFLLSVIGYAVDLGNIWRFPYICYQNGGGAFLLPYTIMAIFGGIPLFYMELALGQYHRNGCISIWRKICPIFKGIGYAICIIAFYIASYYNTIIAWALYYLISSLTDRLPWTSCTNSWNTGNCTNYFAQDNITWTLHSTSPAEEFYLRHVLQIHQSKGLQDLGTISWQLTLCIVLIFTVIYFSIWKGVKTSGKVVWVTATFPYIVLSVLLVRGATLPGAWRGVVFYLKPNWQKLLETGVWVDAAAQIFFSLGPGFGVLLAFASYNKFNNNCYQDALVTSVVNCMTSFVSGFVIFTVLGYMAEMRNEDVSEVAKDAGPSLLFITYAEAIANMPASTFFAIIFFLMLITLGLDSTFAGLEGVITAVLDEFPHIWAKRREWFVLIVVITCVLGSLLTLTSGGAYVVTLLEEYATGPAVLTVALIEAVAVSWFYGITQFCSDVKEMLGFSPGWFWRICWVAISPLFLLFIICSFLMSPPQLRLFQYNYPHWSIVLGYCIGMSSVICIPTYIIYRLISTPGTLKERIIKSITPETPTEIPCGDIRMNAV
Sodium-dependent serotonin transporter (Rattus norvegicus), sequence (P31652 whole entry): as above
Sodium-dependent dopamine transporter (Rattus norvegicus), sequence (P23977 whole entry): as the sequence (P23977 whole entry) above

## CC(=O)N1C2CCC1CC(OC(c1ccc(F)cc1)c1ccc(F)cc1)C2 (configuration not stated)
[1]
  Ki: 2340 nM
[2]
  inhibition: 8.5%
[3]
  IC50: 4600 nM
[4]
  inhibition: 1.3%

## C=CCN1C2CCC1CC(OC(c1ccc(F)cc1)c1ccc(F)cc1)C2 (configuration not stated)
[1]
  Ki: 29.9 nM
[5]
  Ki: 126 nM
[6]
  Ki: 5920 nM
[3]
  IC50: 14 nM
[7]
  Ki: 1450 nM

## Fc1ccc(CN2C3CCC2CC(OC(c2ccc(F)cc2)c2ccc(F)cc2)C3)cc1 (configuration not stated)
[1]
  Ki: 95.6 nM
[5]
  Ki: 611 nM
[2]
  inhibition: 60%
[3]
  IC50: 200 nM

## Fc1ccc(C(OC2CC3CCC(C2)N3Cc2ccccc2)c2ccc(F)cc2)cc1 (configuration not stated)
[1]
  Ki: 82.2 nM
[5]
  Ki: 773 nM
[6]
  Ki: 2080 nM
[3]
  IC50: 290 nM
[4]
  inhibition: 74%

## O=[N+]([O-])c1ccc(-c2ccc(COCCN3C4CCC3CC(OC(c3ccc(F)cc3)c3ccc(F)cc3)C4)cc2)cc1 (configuration not stated)
[1]
  Ki: 57 nM

## O=CN1C2CCC1CC(OC(c1ccc(F)cc1)c1ccc(F)cc1)C2 (configuration not stated)
[1]
  Ki: 2020 nM
[5]
  Ki: 12300 nM
[2]
  inhibition: 29.4%
[3]
  IC50: 5400 nM
[4]
  inhibition: 1.6%

## Fc1ccc(C(OCCN2C3CCC2CC(OC(c2ccc(F)cc2)c2ccc(F)cc2)C3)c2ccc(F)cc2)cc1 (configuration not stated)
[1]
  Ki: 634 nM

## Cc1ccc(S(=O)(=O)N2C3CCC2CC(OC(c2ccc(F)cc2)c2ccc(F)cc2)C3)cc1 (configuration not stated)
[8]
  inhibition: 0%

## C[N+]1(C)[C@@H]2CC[C@H]1C[C@@H](OC(c1ccc(F)cc1)c1ccc(F)cc1)C2
[1]
  Ki: 108 nM
[5]
  Ki: 29.1 nM
[2]
  inhibition: 38%
[3]
  IC50: 130 nM
[4]
  inhibition: 79%

## CCCCN1C2CCC1CC(OC(c1ccc(F)cc1)c1ccc(F)cc1)C2 (configuration not stated)
[1]
  Ki: 24.6 nM
[5]
  Ki: 251 nM
[6]
  Ki: 1330 nM
[3]
  IC50: 370 nM
[7]
  Ki: 1730 nM

## CS(=O)(=O)N1C2CCC1CC(OC(c1ccc(F)cc1)c1ccc(F)cc1)C2 (configuration not stated)
[8]
  inhibition: 18%

## Fc1ccc(CCCN2C3CCC2CC(OC(c2ccc(F)cc2)c2ccc(F)cc2)C3)cc1 (configuration not stated)
[1]
  Ki: 60.7 nM

## Fc1ccc(C(OC2CC3CCC(C2)N3CC2CC2)c2ccc(F)cc2)cc1 (configuration not stated)
[1]
  Ki: 32.4 nM
[5]
  Ki: 136 nM
[6]
  Ki: 4790 nM
[3]
  IC50: 180 nM
[7]
  Ki: 1190 nM

## Fc1ccc(C(OC2CC3CCC(C2)N3)c2ccc(F)cc2)cc1 (configuration not stated)
[1]
  Ki: 11.2 nM
[5]
  Ki: 156 nM
[3]
  IC50: 9.7 nM
[7]
  Ki: 2100 nM
[9]
  Ki: > 8000 nM

## Fc1ccc(C(OC2CC3CCC(C2)N3CCCc2ccccc2)c2ccc(F)cc2)cc1 (configuration not stated)
[1]
  Ki: 41.9 nM
[5]
  Ki: 136 nM
[6]
  Ki: 3520 nM
[3]
  IC50: 230 nM
[7]
  Ki: 375 nM

## CN1C2CCC1CC(OC(c1ccc(F)cc1)c1ccc(F)cc1)C2 (configuration not stated) [DIFLUOROBENZTROPINE]
[6]
  Ki: > 8500 nM
[7]
  Ki: 2440 nM

## O=[N+]([O-])c1ccc(CCCCN2[C@@H]3CC[C@H]2C[C@@H](OC(c2ccc(F)cc2)c2ccc(F)cc2)C3)cc1
[1]
  Ki: 20.2 nM
[3]
  IC50: 650 nM
